Reference: ChEMBL document CHEMBL1126285, “Novel benzothiophene-, benzofuran-, and naphthalenecarboxamidotetrazoles as potential antiallergy agents” (J Med Chem, 1992)

Key:
Homo sapiens [1] = organism: Homo sapiens; assay: Evaluated for the inhibition of human basophil histamine release stimulated by anti-Immunoglobulin E (IgE) at a concentration of 33 uM; assay type: functional
Summary of the method: (§1)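 Whole blood from well-characterized allergic donors; after red-cell sedimentation, leukocytes were washed and resuspended in buffer, preincubated with compound, then challenged with anti-IgE. Histamine was read by automated fluorometric assay, with inhibition taken against anti-IgE-challenged nondrug controls. IC50 runs used 3-fold steps over 1-100 μM.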

Homo sapiens [2] = organism: Homo sapiens; assay: Evaluated for the inhibition of superoxide (O2 -) anion release from human neutrophils; assay type: functional
Summary of the method: (§2)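 Neutrophil preparations (~98% purity) were isolated by Ficoll-Hypaque gradient centrifugation of anticoagulant-treated venous blood and stimulated with serum-opsonized zymosan. Respiratory burst was read as superoxide-mediated reduction of cytochrome C.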

Homo sapiens [3] = organism: Homo sapiens; assay: Evaluated for the inhibition of human basophil histamine release stimulated by anti-Immunoglobulin E (IgE) at a concentration of 10 uM; inactive; assay type: functional; summary of the method: as §1
Homo sapiens [4] = organism: Homo sapiens; assay: Evaluated for the inhibition of human basophil histamine release stimulated by anti-Immunoglobulin E (IgE) at a concentration of 10 uM; assay type: functional; summary of the method: as §1
[5] = Compound was evaluated for the inhibition of human basophil histamine release stimulated by anti-Immunoglobulin E (IgE) at a concentration of 33 uM; inactive; assay type: functional; summary of the method: as §1
[6] = Compound was evaluated for the inhibition of superoxide (O2 -) anion release from human neutrophils at 100 uM; inactive; assay type: functional; summary of the method: as §2
Homo sapiens [7] = organism: Homo sapiens; assay: Compound was evaluated for the inhibition of serum-opsonized zymosan stimulated TXB2 release from human neutrophil; assay type: functional
Summary of the method: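 Human polymorphonuclear leukocytes (~98% neutrophils) came from anticoagulant-treated venous blood via Ficoll-Hypaque centrifugation. They were stimulated with serum-opsonized zymosan, and TxB2 release was measured by radioimmunoassay.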

[8] = molecular target: T1, Eosinophil peroxidase (Homo sapiens) (UniProt P11678); assay: Compound was evaluated for the inhibition of serum-opsonized zymosan stimulated eosinophil peroxidase release from human eosinophil; Inactive; assay type: functional; conditions: concentration not given here
T1 sequence (whole entry): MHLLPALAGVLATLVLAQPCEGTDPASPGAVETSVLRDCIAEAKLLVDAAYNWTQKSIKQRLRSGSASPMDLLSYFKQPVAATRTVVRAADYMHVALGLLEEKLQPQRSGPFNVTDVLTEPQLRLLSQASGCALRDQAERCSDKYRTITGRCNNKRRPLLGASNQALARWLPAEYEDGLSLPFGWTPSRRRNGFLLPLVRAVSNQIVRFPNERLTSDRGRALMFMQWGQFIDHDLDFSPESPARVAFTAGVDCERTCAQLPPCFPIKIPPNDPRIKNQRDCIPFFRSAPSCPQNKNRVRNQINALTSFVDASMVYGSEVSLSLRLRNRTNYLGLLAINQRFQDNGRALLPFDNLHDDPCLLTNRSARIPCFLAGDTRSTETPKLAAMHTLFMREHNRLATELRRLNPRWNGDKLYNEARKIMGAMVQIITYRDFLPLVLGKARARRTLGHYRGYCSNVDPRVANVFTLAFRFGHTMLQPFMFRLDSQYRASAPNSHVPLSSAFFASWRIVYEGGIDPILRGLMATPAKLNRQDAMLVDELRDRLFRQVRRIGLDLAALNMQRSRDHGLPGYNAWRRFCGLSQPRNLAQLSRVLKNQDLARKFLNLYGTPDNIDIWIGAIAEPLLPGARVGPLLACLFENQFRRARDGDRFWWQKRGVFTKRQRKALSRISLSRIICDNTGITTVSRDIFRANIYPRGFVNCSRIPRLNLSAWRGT

[9] = Compound was evaluated for the inhibition of serum-opsonized zymosan stimulated superoxide (O2-) release from human eosinophil; assay type: functional
Summary of the method: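 Eosinophils were enriched above 95% purity by discontinuous Percoll gradient centrifugation after Ficoll-Hypaque separation of venous blood leukocytes. Cells were stimulated with serum-opsonized zymosan, and superoxide was measured as cytochrome C reduction.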

[10] = Compound was evaluated for the inhibition of serum-opsonized zymosan stimulated superoxide (O2-) release from human neutrophil; assay type: functional; summary of the method: as §2
[11] = Concentration inhibiting anti-IgE stimulated release of leukotriene C4/D4 (LTC4/D4) from human chopped lung by 50% of control value; assay type: functional, tissue-based
Summary of the method: (§3)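 Human lung tissue (~400 mg portions) was incubated 10 min in Tyrode's buffer at 37 °C, dosed with drug or vehicle, and challenged 10 min later with anti-IgE (final 3:1000) for 30 min. Supernatant leukotrienes or thromboxane were measured by RIA kits, giving the concentration for 50% inhibition of control release.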

Homo sapiens [12] = organism: Homo sapiens; assay: Compound was evaluated for the inhibition of anti-IgE stimulated TXB2 release from human basophil; assay type: functional
Homo sapiens [13] = organism: Homo sapiens; assay: Inhibition of anti-IgE stimulated release of Thromboxane B2 (TXB2) from human chopped lung by 50% of control value; assay type: functional; summary of the method: as §3
[14] = Compound was evaluated for the inhibition of anti-IgE stimulated histamine release from human basophil; assay type: functional; summary of the method: as §1
[15] = Concentration inhibiting anti-IgE stimulated release of histamine from human chopped lung by 50% of control value; assay type: functional, tissue-based
Summary of the method: (§4)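 Human lung tissue was washed, and ~400 mg portions were placed in 37 °C buffer. After 10 min in Tyrode's buffer, drug or vehicle was added; 10 min later, tissue was challenged with anti-IgE (final dilution 3:1000) for 30 min. Supernatant histamine was assayed, giving the concentration for 50% inhibition versus control.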

Homo sapiens [16] = organism: Homo sapiens; assay: Inhibition of anti-IgE stimulated release of histamine from human chopped lung by 50% of control value; assay type: functional; summary of the method: as §4
Homo sapiens [17] = organism: Homo sapiens; assay: Inhibition of anti-IgE stimulated release of leukotriene C4/D4 (LTC4/D4) from human chopped lung by 50% of control value; assay type: functional; summary of the method: as §3

Row | SMILES | inhibition at 33 µM (Homo sapiens [1]) | IC50 (Homo sapiens [2]) | inhibition at 10 µM (Homo sapiens [3]) | inhibition at 10 µM (Homo sapiens [4]) | other results
1 | CC(C)Oc1c(C(=O)Nc2nn[nH]n2)sc2ccc(OCc3ccccc3)cc12 | 41.6% | > 100 µM | < 25% | – | –
2 | COc1ccc2c(OC(C)C)c(C(=O)Nc3nn[nH]n3)oc2c1 | 99.5% | 42.5 µM | – | 77% | –
3 | COc1ccc2c(OC(C)C)c(C(=O)Nc3nn[nH]n3)sc2c1Cl | – | > 100 µM | < 25% | – | inhibition at 33 µM [5]: < 25%
4 | Cc1ccc2sc(C(=O)Nc3nn[nH]n3)c(OC(C)C)c2c1 | – | – | < 25% | – | inhibition at 100 µM [6]: < 5%; inhibition at 33 µM [5]: < 25%
5 | COc1ccc2sc(C(=O)Nc3nnn[nH]3)c(OC(C)C)c2c1 | 97.3% | 14.5 µM | – | 94.7% | IC50 (Homo sapiens [7]): 4.5 µM; inhibition [8]: < 20%; IC50 [9]: 5.5 µM; IC50 [10]: 14.5 µM; IC50 [11]: 0.3 µM; IC50 (Homo sapiens [12]): 0.2 µM; IC50 (Homo sapiens [13]): 0.3 µM; IC50 [14]: 1.1 µM; IC50 [15]: 2.3 µM
6 | COc1ccc2sc(C(=O)Nc3nn[nH]n3)c(Oc3ccccc3)c2c1 | 91.3% | 10.1 µM | – | 96.3% | IC50 (Homo sapiens [16]): 3.5 µM; IC50 (Homo sapiens [17]): 1.1 µM; IC50 (Homo sapiens [13]): 4.9 µM
7 | CC(C)Oc1c(C(=O)Nc2nn[nH]n2)sc2ccccc12 | 65.8% | > 100 µM | – | 27.5% | –
8 | COc1ccc2sc(C(=O)Nc3nn[nH]n3)c(OC)c2c1 | 97.3% | > 100 µM | – | 59.8% | –
9 | COc1ccc2ccc(C(=O)Nc3nn[nH]n3)c(OC(C)C)c2c1 | 90.5% | > 100 µM | – | 51% | –
10 | COc1cc2sc(C(=O)Nc3nn[nH]n3)c(Oc3ccccc3)c2cc1OC | 93.6% | 5.7 µM | – | 96% | IC50 (Homo sapiens [16]): 4.9 µM; IC50 (Homo sapiens [17]): 9.7 µM; IC50 (Homo sapiens [13]): < 0.75 µM
11 | COc1ccc2sc(C(=O)Nc3nn[nH]n3)c(OC(C)(C)C)c2c1 | 100% | > 100 µM | – | 62% | –
12 | COc1cc2sc(C(=O)Nc3nn[nH]n3)c(OCc3ccccc3)c2cc1OC | 90.7% | 40 µM | – | 90.3% | IC50 (Homo sapiens [16]): 2.5 µM; IC50 (Homo sapiens [17]): 1.3 µM; IC50 (Homo sapiens [13]): < 0.74 µM
13 | COc1ccc2c(OC(C)C)c(C(=O)Nc3nn[nH]n3)sc2c1 | 88.6% | 37 µM | – | 92% | IC50 (Homo sapiens [16]): 0.9 µM; IC50 (Homo sapiens [17]): 0.4 µM; IC50 (Homo sapiens [13]): 0.3 µM
14 | CCOc1c(C(=O)Nc2nn[nH]n2)sc2ccc(OC)cc12 | 98% | > 100 µM | – | 92.5% | –
15 | CC(C)Oc1c(C(=O)Nc2nn[nH]n2)sc2ccc(Oc3ccccc3)cc12 | 55% | > 100 µM | < 25% | – | –
16 | CC(C)Oc1c(C(=O)Nc2nn[nH]n2)sc2ccc(Cl)cc12 | 92% | > 100 µM | – | 73% | –
17 | COc1cc2sc(C(=O)Nc3nn[nH]n3)c(OC(C)C)c2cc1OC | 81.7% | 17.7 µM | – | 80% | IC50 (Homo sapiens [16]): 4.5 µM; IC50 (Homo sapiens [17]): 0.3 µM; IC50 (Homo sapiens [13]): < 0.75 µM
18 | COc1ccc2oc(C(=O)Nc3nn[nH]n3)c(OC(C)C)c2c1 | 43.3% | > 100 µM | < 25% | – | –
19 | COc1cccc2c(OC(C)C)c(C(=O)Nc3nn[nH]n3)sc12 | < 25% | > 100 µM | < 25% | – | –
20 | COc1ccc2c(c1)c(OC(C)C)c(C(=O)Nc1nn[nH]n1)n2-c1ccccc1 | 82% | > 100 µM | – | 46% | IC50 (Homo sapiens [16]): 11 µM; IC50 (Homo sapiens [17]): 12 µM; IC50 (Homo sapiens [13]): 12 µM
21 | COc1ccc2c(OC(C)C)c(C(=O)Nc3nn[nH]n3)ccc2c1 | 72.7% | – | – | 31.3% | –
22 | COc1ccc2sc(C(=O)Nc3nn[nH]n3)c(OCc3ccccc3)c2c1 | 84.5% | 23.4 µM | – | 80.8% | –
23 | CCCc1c2oc(C(=O)O)cc(=O)c2cc2c(=O)cc(C(=O)O)n(CC)c12 [NEDOCROMIL] | – | – | < 25% | – | inhibition at 33 µM [5]: < 25%
24 | CC(C)Oc1c(C(=O)Nc2nn[nH]n2)sc2ccc([N+](=O)[O-])cc12 | 53% | – | < 25% | – | inhibition at 100 µM [6]: < 5%
25 | CC(C)Oc1c(C(=O)Nc2nn[nH]n2)sc2ccc(O)cc12 | 86% | 47.8 µM | < 25% | – | –
